The source made the active and inactive calls. No cut-off for these calls is given here.
Tests used:
[1] = test system: NCI-60 human cancer cell line panel (Homo sapiens); assay: Cytotoxicity against NCI-60 human cancer cell line panel (mean) at 10 uM; conditions: pooled result: one value given for 8 cell lines, strains, targets or settings, read-out: GI
[2] = target: T1, DNA topoisomerase 1 (Homo sapiens) (UniProt P11387); assay: Inhibition of human recombinant Top1-mediated DNA cleavage at 0.1 to 100 uM after 20 mins relative to camptothecin; parameters: scale not given: the % may be the effect or the level left
T1 sequence (whole entry): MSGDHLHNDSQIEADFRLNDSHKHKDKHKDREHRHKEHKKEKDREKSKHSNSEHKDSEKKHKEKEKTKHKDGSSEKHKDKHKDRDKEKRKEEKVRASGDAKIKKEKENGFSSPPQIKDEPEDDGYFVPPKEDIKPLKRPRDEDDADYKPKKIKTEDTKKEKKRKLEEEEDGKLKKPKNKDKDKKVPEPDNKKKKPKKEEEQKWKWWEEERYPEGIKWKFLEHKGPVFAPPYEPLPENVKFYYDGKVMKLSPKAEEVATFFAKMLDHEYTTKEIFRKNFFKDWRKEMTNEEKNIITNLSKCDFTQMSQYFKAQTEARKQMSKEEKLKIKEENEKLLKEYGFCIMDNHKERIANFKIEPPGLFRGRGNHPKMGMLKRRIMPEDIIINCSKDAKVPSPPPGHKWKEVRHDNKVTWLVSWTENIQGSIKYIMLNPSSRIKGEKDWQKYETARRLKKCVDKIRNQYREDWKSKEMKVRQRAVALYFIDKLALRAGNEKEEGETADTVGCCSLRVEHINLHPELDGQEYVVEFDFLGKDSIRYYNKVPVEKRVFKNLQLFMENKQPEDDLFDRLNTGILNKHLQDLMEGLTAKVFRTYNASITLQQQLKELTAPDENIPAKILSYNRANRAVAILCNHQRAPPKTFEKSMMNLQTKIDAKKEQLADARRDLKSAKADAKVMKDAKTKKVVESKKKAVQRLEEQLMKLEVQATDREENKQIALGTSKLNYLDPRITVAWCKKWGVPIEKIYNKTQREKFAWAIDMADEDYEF
In short: (§1)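 Human recombinant Top1 purified from baculovirus. Substrate is a 117-bp oligonucleotide, about 2 nM, 3′-end labelled with 32P-dGTP by Klenow fill-in. Stopped with 0.5% SDS, run on 20% denaturing PAGE and phosphorimaged. Cleavage graded 0 to +++ against 1 μM camptothecin.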

[3] = test system: MCF7; assay: Cytotoxicity against human MCF7 cells; assay type: functional
In short: (§2)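 NCI 60-cell-line screen (eight solid-tumour subpanels plus leukemia). A one-dose pass at 10−5 M came first. Selected compounds were then run at five concentrations from 10−8 to 10−4 M. GI50 is the concentration giving 50% growth inhibition.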

[4] = test system: HOP-62; assay: Cytotoxicity against human HOP62 cells; assay type: functional
In short: as §2

[5] = test system: DU-145; assay: Cytotoxicity against human DU145 cells; assay type: functional
In short: as §2

[6] = target: T1, DNA topoisomerase 1 (Homo sapiens); assay: Inhibition of human recombinant Top1-mediated DNA cleavage at 1 uM after 20 mins relative to camptothecin
In short: as §1

[7] = test system: HCT-116; assay: Cytotoxicity against human HCT116 cells; assay type: functional
In short: as §2

[8] = test system: SF-539; assay: Cytotoxicity against human SF539 cells; assay type: functional
In short: as §2

[9] = test system: UACC-62; assay: Cytotoxicity against human UACC62 cells; assay type: functional
In short: as §2

[10] = test system: SN12C; assay: Cytotoxicity against human SN12C cells; assay type: functional
In short: as §2

[11] = test system: OVCAR-3; assay: Cytotoxicity against human OVCAR-3 cells; assay type: functional
In short: as §2

| SMILES | inhibition of growth at 10 µM [1] [%] | Activity [2] | GI50 [3] [µM] | GI50 [4] [µM] | GI50 [5] [µM] | Activity [6] | GI50 [7] [µM] | GI50 [8] [µM] | GI50 [9] [µM] | GI50 [10] [µM] | GI50 [11] [µM] |
| --- | --- | --- | --- | --- | --- | --- | --- | --- | --- | --- | --- |
| O=c1c2ccccc2cc2n1Cc1c-2nc2cc(Cl)ccc2c1Cn1ccnc1 | < 15 | 0% |  |  |  |  |  |  |  |  |  |
| O=c1c2ccccc2cc2n1Cc1c-2nc2cc3c(cc2c1CNCCCn1ccnc1)OCCO3 | 14.3 | 50% |  |  |  |  |  |  |  |  |  |
| CC[C@@]1(O)C(=O)OCc2c1cc1n(c2=O)Cc2cc3ccccc3nc2-1 [CAMPTOTHECIN] |  |  | 0.01 | 0.01 | 0.01 | Active | 0.03 | 0.01 | 0.01 | 0.02 |  |
| O=c1c2ccccc2cc2n1Cc1c-2nc2ccc(Cl)cc2c1CNCCCn1ccnc1 | 30 | 50% |  |  |  |  |  |  |  |  |  |
| COc1cc2nc3c(c(CN4CC[C@H](O)C4)c2cc1OC)Cn1c-3cc2ccccc2c1=O | 14.2 | inactive |  |  |  |  |  |  |  |  |  |
| CN1CCN(Cc2c3c(nc4cc5c(cc24)OCCO5)-c2cc4ccccc4c(=O)n2C3)CC1 | 23 | 50% |  |  |  |  |  |  |  |  |  |
| Cc1cc2c(CN3CC[C@H](O)C3)c3c(nc2cc1F)-c1cc2ccccc2c(=O)n1C3 | > 25 | 50% |  |  |  |  |  |  |  |  |  |
| O=c1c2ccccc2cc2n1Cc1c-2nc2cc3c(cc2c1CCl)OCCO3 | 10.3 | 20% |  |  |  |  |  |  |  |  |  |
| O=c1c2ccccc2cc2n1Cc1c-2nc2cc(Cl)ccc2c1CN1CC[C@H](O)C1 | < 15 | 20% |  |  |  |  |  |  |  |  |  |
| O=c1c2ccccc2cc2n1Cc1c-2nc2cc3c(cc2c1CNCCCN1CCOCC1)OCCO3 | 10.8 | 50% |  |  |  |  |  |  |  |  |  |
| COc1cc2c3c(n(CCCNCCO)c(=O)c2cc1OC)-c1cc2c(cc1C3=O)OCO2 [LMP-744] |  |  | < 0.01 | 0.02 | < 0.01 | Active | 0.1 | 0.04 | 0.03 | < 0.01 | 0.5 |
| Cc1cc2c(CNCCO)c3c(nc2cc1F)-c1cc2ccccc2c(=O)n1C3 | > 25 | 50% | 1.62 | 11.2 | 12.2 |  | 18.4 | 9.23 | 14.2 | 20.2 | 16.8 |
| CN(C)Cc1c2c(nc3cc4c(cc13)OCCO4)-c1cc3ccccc3c(=O)n1C2 |  | 75% | 0.3 | 3.31 | 2.19 |  | 1.17 | 2.69 | 1.66 | 2.51 | 2.19 |
| O=c1c2ccccc2cc2n1Cc1c-2nc2ccc(Cl)cc2c1Cn1ccnc1 |  | 20% | 0.19 | 0.46 | 0.48 |  | 0.4 | 0.39 | 0.31 | 1.54 | 0.69 |
| CN(C)CCCc1c2c(nc3cc4c(cc13)OCCO4)-c1cc3ccccc3c(=O)n1C2 | 19 | 75% |  |  |  |  |  |  |  |  |  |
| O=c1c2ccccc2cc2n1Cc1c-2nc2cc3c(cc2c1CN1CC[C@H](O)C1)OCCO3 |  | 50% | 0.27 | 1.01 | 1.02 |  | 0.82 | 0.49 | 0.46 | 0.94 | 1.84 |
| O=c1c2ccccc2cc2n1Cc1c-2nc2cc(Cl)ccc2c1CNCCCn1ccnc1 | > 15 | 20% | 1.66 | 2 |  |  | 1.82 | 1.86 | 1.91 | 2.09 | 2.04 |
| O=c1c2ccccc2cc2n1Cc1cc3ccccc3nc1-2 [ROSETTACIN] |  | 50% | 60.3 | > 100 | > 100 |  | 57.3 | > 100 | > 100 | > 100 | > 100 |
